Results as given in ChEMBL document CHEMBL1138064, “Discovery of N-[(3R)-1-azabicyclo[2.2.2]oct-3-yl]furo[2,3-c]pyridine-5-carboxamide, an agonist of the alpha7 nicotinic acetylcholine receptor, for the potential treatment of cognitive deficits in schizophrenia: synthesis and structure--activity relationship” (J Med Chem, 2006).

Experiments:
[1] = target: Neuronal acetylcholine receptor subunit alpha-7 (Rattus norvegicus, UniProt Q05941); test: Displacement of [3H]MLA from alpha-7 nAChR in Sprague-Dawley rat brain homogenates; format: tissue-based
Method in brief: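 Rat brain homogenate binding assay with [3H]MLA as radioligand. Values are the average of two or more experiments.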

[2] = Activity at alpha7-5HT3 chimera expressed in SHEP1 cells by FLIPR assay; format: functional, cell-based; details: Homo sapiens, SH-EP1
Method in brief: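 Cell-based FLIPR functional assay in SH-EP1 cells expressing the α7-5HT3 chimera. Values are the average of at least five experiments for most compounds.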

[3] = Metabolic stability in Sprague-Dawley rat liver microsomes after 1 hr; format: ADME, Microsome; details: read-out: Stability
Method in brief: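 Rat liver microsomes incubated with compound, in vitro metabolism; read-out is percent of parent remaining at 1 h.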

[4] = target: Neuronal acetylcholine receptor; alpha3/beta4 (Homo sapiens, UniProt P30926+P32297); test: Inhibition of alpha-3-beta-4 nAChR expressed in SHSY5Y cells by FLIPR assay; format: functional, cell-based, SH-SY5Y
Method in brief: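 FLIPR cell-based functional assay in SH-SY5Y cells, which carry α3β4-containing ganglion-type nAChRs; tested for agonist and antagonist activity; IC50 in µM.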

[5] = target: Acetylcholine receptor; alpha1/beta1/delta/gamma (Homo sapiens, UniProt P02708+P07510+P11230+Q07001); test: Inhibition of alpha-1-beta-1-gamma-delta nAChR expressed in TE671cells by FLIPR assay; format: functional, cell-based, TE-671
Method in brief: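 Functional FLIPR read-out in TE671 cells expressing native muscle-type α1β1γδ nAChR, cell-based; tested for agonist and antagonist activity; IC50 in µM.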

[6] = target: Serotonin 3 (5-HT3) receptor; test: Activity at 5HT3 receptor expressed in SHEP1 cells by FLIPR assay; format: functional, cell-based, Homo sapiens
Method in brief: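 Cell-based FLIPR functional assay in SH-EP1 cells expressing 5-HT3.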

[7] = target: Serotonin 3 (5-HT3) receptor; test: Binding affinity to 5HT3 receptor; format: protein-complex assay, Homo sapiens
hERG [8] = target: T1, hERG (Homo sapiens, UniProt Q12809); test: Inhibition of hERG expressed in HEK293 cells at 20 uM by patch clamp assay; format: toxicity, cell-based; details: HEK293 cells that express hERG
Method in brief: (§1)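 hERG current (IKr) in HEK cells recorded by patch clamp; compound applied at 2 and 20 µM; % block of current reported at each concentration.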

hERG [9] = target: T1, hERG; test: Inhibition of hERG expressed in HEK293 cells at 2 uM by patch clamp assay; format: toxicity, cell-based; details: HEK293 cells that express hERG; method in brief: as §1
[10] = Oral bioavailability in rat constant infusion model; format: ADME, organism-based; details: in vivo
Method in brief: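 Rat clearance and oral bioavailability derived from a constant infusion model.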

[11] = Clearance in rat constant infusion model; format: ADME, organism-based; details: in vivo, iv
Method in brief: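 Clearance determined in a rat constant infusion model.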

Cytochrome P450 2D6 = Cytochrome P450 2D6 (Homo sapiens, UniProt P10635); test: Inhibition of CYP2D6; format: ADME
[12] = Half life in Sprague-Dawley rat liver microsome; format: ADME; details: liver microsomes
[13] = Half life in human liver microsome; format: ADME; details: liver microsomes
[14] = target: Neuronal acetylcholine receptor; alpha4/beta2 (Rattus norvegicus) (UniProt P09483+P12390); test: Inhibition of [3H]cytisine binding to alpha4beta2 nAChR in rat brain homogenate at 1 uM; format: tissue-based
Method in brief: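 Radioligand displacement in rat brain homogenate with [³H]cytisine as the α4β2 ligand; test compound at 1 µM; value reported as % block of binding.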

Neuronal acetylcholine receptor; alpha3/beta4, sequence (P30926 whole entry): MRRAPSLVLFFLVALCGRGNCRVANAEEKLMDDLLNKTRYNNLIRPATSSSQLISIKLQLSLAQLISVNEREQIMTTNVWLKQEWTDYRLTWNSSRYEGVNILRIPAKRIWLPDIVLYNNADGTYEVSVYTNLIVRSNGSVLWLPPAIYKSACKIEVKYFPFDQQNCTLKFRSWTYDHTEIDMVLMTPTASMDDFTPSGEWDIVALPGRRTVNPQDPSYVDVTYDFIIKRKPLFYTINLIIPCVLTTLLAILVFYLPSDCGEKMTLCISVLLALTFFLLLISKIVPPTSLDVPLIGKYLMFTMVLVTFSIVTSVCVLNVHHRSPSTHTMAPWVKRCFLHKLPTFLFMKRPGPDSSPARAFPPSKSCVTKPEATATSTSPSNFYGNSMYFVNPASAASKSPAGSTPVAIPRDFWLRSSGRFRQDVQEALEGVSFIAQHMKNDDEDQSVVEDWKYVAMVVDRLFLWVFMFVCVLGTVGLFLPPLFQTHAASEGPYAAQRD
Neuronal acetylcholine receptor; alpha3/beta4, sequence (P32297 whole entry): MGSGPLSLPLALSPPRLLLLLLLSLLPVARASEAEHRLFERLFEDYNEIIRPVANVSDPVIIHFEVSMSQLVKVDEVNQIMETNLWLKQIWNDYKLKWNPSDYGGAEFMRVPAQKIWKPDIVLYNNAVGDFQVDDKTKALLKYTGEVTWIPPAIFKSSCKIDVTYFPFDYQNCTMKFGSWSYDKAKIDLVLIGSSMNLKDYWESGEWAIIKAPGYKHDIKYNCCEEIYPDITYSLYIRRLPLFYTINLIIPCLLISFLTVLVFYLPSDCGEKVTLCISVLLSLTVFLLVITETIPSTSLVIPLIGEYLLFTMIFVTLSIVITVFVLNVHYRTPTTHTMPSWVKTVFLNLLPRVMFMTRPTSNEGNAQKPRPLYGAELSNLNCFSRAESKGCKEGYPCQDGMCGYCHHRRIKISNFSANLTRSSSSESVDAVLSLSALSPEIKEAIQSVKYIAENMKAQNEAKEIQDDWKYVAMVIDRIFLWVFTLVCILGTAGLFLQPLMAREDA
Neuronal acetylcholine receptor subunit alpha-7, sequence (Q05941 whole entry): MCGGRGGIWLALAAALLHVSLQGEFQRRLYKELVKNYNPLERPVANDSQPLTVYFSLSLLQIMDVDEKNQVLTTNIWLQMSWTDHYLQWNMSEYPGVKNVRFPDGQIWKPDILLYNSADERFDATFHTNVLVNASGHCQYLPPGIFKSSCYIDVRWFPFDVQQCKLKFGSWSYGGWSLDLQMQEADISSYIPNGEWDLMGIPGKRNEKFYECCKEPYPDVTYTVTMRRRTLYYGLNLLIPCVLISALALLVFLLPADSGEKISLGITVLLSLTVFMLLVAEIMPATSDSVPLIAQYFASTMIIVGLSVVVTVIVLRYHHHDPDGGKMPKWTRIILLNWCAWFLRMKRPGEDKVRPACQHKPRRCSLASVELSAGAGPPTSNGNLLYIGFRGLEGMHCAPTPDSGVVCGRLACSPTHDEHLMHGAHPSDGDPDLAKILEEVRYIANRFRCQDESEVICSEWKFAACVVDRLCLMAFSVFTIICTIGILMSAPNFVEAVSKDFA
T1 sequence (Q12809 whole entry): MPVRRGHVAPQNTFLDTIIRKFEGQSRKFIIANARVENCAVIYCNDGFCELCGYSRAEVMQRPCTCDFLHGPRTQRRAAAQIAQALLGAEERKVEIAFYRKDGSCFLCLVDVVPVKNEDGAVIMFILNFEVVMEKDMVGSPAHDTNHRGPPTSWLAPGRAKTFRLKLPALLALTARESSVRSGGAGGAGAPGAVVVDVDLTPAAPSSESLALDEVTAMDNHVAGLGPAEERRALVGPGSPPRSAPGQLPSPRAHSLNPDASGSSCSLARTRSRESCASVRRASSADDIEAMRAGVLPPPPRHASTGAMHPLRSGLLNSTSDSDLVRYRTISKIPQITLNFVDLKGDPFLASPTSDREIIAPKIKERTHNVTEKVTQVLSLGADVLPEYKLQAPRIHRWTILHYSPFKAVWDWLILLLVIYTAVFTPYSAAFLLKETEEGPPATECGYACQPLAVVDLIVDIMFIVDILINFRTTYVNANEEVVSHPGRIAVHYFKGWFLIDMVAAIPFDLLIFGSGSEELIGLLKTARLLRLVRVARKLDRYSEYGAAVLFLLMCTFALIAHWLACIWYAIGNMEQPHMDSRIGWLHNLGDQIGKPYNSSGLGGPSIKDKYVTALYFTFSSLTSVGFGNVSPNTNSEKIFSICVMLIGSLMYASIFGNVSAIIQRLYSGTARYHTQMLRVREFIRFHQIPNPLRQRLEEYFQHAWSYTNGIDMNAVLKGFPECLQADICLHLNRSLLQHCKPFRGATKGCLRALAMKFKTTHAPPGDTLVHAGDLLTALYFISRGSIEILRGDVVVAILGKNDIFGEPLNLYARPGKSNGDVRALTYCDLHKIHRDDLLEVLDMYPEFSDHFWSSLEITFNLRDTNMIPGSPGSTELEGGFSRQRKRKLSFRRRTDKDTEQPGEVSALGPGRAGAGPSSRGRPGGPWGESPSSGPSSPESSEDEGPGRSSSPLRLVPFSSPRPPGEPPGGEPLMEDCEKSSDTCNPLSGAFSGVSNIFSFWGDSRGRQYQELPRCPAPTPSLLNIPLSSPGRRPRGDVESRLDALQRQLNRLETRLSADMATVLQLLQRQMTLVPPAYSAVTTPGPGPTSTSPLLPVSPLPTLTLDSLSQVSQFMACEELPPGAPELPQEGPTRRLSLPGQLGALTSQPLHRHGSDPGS
Acetylcholine receptor; alpha1/beta1/delta/gamma, sequence (P02708 whole entry): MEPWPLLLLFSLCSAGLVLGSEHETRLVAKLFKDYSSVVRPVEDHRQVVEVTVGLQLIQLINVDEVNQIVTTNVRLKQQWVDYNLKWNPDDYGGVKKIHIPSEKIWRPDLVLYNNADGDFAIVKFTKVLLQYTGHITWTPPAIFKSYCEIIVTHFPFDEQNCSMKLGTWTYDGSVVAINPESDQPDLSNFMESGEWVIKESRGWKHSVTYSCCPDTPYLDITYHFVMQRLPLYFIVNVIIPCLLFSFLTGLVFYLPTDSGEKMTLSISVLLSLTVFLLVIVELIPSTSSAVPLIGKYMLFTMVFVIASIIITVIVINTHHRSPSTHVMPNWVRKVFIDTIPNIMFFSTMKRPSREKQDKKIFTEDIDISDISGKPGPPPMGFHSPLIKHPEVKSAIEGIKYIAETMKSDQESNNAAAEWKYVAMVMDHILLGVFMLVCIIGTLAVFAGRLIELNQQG
Acetylcholine receptor; alpha1/beta1/delta/gamma, sequence (P07510 whole entry): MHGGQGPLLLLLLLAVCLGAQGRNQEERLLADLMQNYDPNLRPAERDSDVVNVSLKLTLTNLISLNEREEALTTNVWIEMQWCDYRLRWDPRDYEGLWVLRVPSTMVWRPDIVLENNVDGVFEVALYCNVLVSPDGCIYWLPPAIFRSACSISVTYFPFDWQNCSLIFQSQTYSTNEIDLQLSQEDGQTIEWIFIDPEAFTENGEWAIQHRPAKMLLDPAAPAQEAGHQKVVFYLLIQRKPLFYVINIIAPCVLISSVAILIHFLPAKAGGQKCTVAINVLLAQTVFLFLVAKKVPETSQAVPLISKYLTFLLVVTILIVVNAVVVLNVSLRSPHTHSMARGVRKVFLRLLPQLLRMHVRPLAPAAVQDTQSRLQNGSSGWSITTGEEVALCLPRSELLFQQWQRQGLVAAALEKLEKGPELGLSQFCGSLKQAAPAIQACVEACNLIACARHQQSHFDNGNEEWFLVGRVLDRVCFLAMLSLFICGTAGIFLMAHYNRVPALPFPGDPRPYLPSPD
Acetylcholine receptor; alpha1/beta1/delta/gamma, sequence (P11230 whole entry): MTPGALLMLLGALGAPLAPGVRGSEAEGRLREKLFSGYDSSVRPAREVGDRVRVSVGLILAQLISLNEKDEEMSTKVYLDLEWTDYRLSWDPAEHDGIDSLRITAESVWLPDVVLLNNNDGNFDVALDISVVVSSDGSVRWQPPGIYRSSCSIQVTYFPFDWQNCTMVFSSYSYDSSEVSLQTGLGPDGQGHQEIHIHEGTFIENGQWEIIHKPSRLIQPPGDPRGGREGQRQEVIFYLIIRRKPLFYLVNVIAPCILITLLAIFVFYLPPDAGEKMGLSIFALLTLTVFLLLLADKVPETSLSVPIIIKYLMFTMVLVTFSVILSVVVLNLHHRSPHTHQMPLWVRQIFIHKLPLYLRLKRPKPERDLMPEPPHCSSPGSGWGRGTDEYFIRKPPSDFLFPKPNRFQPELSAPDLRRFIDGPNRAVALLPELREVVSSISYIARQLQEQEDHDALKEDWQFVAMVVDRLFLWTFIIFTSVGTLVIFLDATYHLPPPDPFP
Acetylcholine receptor; alpha1/beta1/delta/gamma, sequence (Q07001 whole entry): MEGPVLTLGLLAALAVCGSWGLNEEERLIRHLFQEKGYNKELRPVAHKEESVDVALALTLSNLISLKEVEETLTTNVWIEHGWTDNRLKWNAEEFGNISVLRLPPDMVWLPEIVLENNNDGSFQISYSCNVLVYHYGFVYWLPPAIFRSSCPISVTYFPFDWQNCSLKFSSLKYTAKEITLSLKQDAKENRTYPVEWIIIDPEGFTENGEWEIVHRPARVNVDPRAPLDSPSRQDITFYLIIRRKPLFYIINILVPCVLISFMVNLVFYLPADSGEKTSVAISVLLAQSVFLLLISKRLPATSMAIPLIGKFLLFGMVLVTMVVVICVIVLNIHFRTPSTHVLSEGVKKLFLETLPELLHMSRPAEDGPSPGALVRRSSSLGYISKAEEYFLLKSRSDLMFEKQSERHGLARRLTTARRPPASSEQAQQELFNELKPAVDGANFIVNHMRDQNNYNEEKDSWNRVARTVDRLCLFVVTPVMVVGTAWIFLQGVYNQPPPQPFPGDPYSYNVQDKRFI

O=C(N[C@H]1CN2CCC1CC2)c1ccc2sccc2c1
Ki [1]: 0.0069 µM | EC50 [2]: 0.055 µM | remaining at 1 h [3]: 6%

O=C(N[C@H]1CN2CCC1CC2)c1cc2ccsc2cn1
Ki [1]: 0.0063 µM | EC50 [2]: 0.1 µM | remaining at 1 h [3]: 7%

O=C(N[C@H]1CN2CCC1CC2)c1ccc2c(c1)CCN2
Ki [1]: 0.083 µM | EC50 [2]: 0.6 µM

O=C(N[C@H]1CN2CCC1CC2)c1ccc2cc[nH]c2c1
EC50 [2]: 0.1 µM | remaining at 1 h [3]: 14%

O=C(N[C@H]1CN2CCC1CC2)c1cc2occc2cn1
Ki [1]: 0.05 µM | EC50 [2]: 0.374 µM | remaining at 1 h [3]: 40%

O=C(N[C@H]1CN2CCC1CC2)c1ccc2ccoc2n1
EC50 [2]: > 10 µM

O=C(N[C@H]1CN2CCC1CC2)c1cc2sccc2cn1
EC50 [2]: 0.081 µM | remaining at 1 h [3]: 7%

O=C(N[C@H]1CN2CCC1CC2)c1cnc2occc2c1
EC50 [2]: > 10 µM

O=C(N[C@H]1CN2CCC1CC2)c1cc2cc[nH]c2cn1
EC50 [2]: 1.17 µM | remaining at 1 h [3]: 29%

O=C(N[C@H]1CN2CCC1CC2)c1ccc2[nH]ccc2c1
EC50 [2]: 0.55 µM

O=C(N[C@H]1CN2CCC1CC2)c1ccc2ccsc2c1
IC50 [4]: 38 µM | Ki [1]: 0.0021 µM | IC50 [5]: > 100 µM | Ki [6]: 0.188 µM | EC50 [2]: 0.048 µM | Ki [7]: 0.174 µM | remaining at 1 h [3]: 29% | inhibition at 20 µM (hERG [8]): 65% | inhibition at 2 µM (hERG [9]): 13%

O=C(N[C@H]1CN2CCC1CC2)c1ccc2occc2c1
bioavailability [10]: 88% | IC50 [4]: > 100 µM | Ki [1]: 0.0016 µM | clearance [11]: 39 mL/min/kg | IC50 (Cytochrome P450 2D6): 3.6 µM | IC50 [5]: > 100 µM | Ki [6]: 0.58 µM | EC50 [2]: 0.047 µM | Ki [7]: 0.663 µM | remaining at 1 h [3]: 77% | half-life [12]: > 2 h | half-life [13]: > 2 h | inhibition at 20 µM (hERG [8]): 33% | inhibition [14]: 5% | inhibition at 2 µM (hERG [9]): 2%

O=C(N[C@H]1CN2CCC1CC2)c1ccc2c(c1)CCO2
Ki [1]: 0.015 µM | EC50 [2]: 0.077 µM

O=C(N[C@H]1CN2CCC1CC2)c1ccc2ccoc2c1
bioavailability [10]: 76% | IC50 [4]: 81 µM | Ki [1]: 0.0125 µM | clearance [11]: 58 mL/min/kg | IC50 (Cytochrome P450 2D6): > 10 µM | IC50 [5]: > 100 µM | Ki [6]: 0.962 µM | EC50 [2]: 0.086 µM | Ki [7]: 0.31 µM | remaining at 1 h [3]: 69% | half-life [13]: > 2 h | inhibition at 20 µM (hERG [8]): 29% | inhibition at 2 µM (hERG [9]): 2%

O=C(N[C@H]1CN2CCC1CC2)c1ccc(Cl)cc1 [PNU-282987]
bioavailability [10]: 74% | IC50 [4]: > 60 µM | Ki [1]: 0.024 µM | clearance [11]: 30 mL/min/kg | IC50 (Cytochrome P450 2D6): > 3 µM | IC50 [5]: > 60 µM | Ki [6]: 4.54 µM | EC50 [2]: 0.128 µM | Ki [7]: 1.66 µM | remaining at 1 h [3]: 96% | half-life [12]: > 2 h | half-life [13]: > 2 h | inhibition at 20 µM (hERG [8]): 57% | inhibition [14]: 14% | inhibition at 2 µM (hERG [9]): 11%
